These results are taken from PubChem BioAssay.

By viability is commonly meant a read-out of living cells in per cent, often relative to untreated cells. Broadly, the inhibition is the relative decrease from the control value, in per cent.

Assay [1] can be described thus: reduced viability of SK-BR-3 breast cancer cells – cell-based, 24 h, human, pilot screen (AID 572;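 active = viability at or below 10% of carrier control in both of two separate runs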;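 also: compound exposure lasted between 18 and 24 h rather than exactly 24 h; 100% = carrier-treated control wells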). The following applies: SK-BR-3 viability, CellTiter-Glo luminescence, at 10 µM, stronger effect = lower value.
The nature of assay [2]: HUVEC growth inhibition – cell-based, human, primary screen (AID 575;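 active = viability at or below 30% in both replicate assays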;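 also: 100% = median of untreated cell wells with 0.1% DMSO on each plate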). The following applies: HUVEC proliferation, CellTiter-Glo luminescence, 72 h; at 10 µM; stronger effect = lower value. The essentials: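 Test system: primary human umbilical vein endothelial cells; medium: endothelial basal medium with 2% FBS plus growth supplements; dosing: 10 µM compound only; times: 72 h treatment at 37 °C; signal: CTG luminescence; read-out: % viability relative to median vehicle-well signal on each plate; control set: vehicle and MePR control wells; plate: 384-well, collagen-coated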
(In ATP-based viability assays light output follows the ATP content of the culture.)

Assay [3] is described as follows: H69AR cell proliferation blockers – human, duplicate replicates, primary screen (AID 580;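 active = viability at or under a set limit in both replicates, limit being median viability minus 3 SD, cut at about 48% in these data, passing the limit was not always enough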;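 also: 100% = mean luminescence of untreated wells and 0% = no signal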). The following applies: H69AR lung tumor cells viability, ATP luminescence, 72 h; at 10 µM; stronger effect = lower value.
A short description of assay [4]: MRP1 drug-resistance reversers in H69AR cells – cell-based, doxorubicin co-treatment, pilot screen (AID 601;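 active = viability loss from added drug above about 55%, and viability with drug at most 40%, in both replicates, limit read from the data, passing the limit was not always enough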). The following applies: CellTiter-Glo, 72 h, at 10 µM; for differential viability (reversal): stronger effect = higher value.
Assay [5] is described as follows: yeast transport mutant growth inhibition pilot in 384-well plates, post-Golgi transport modulator project (AID 636; in the data active = inhibition above about 31%). The following applies: absorbance 615 nm, about 18 h, stronger effect = higher value.
Assay [6] can be described thus: growth suppression of yeast trafficking mutant, preliminary HTS, modulators of trafficking downstream of Golgi apparatus project, 1536-format plate, OD 615 nm (AID 637). The following applies: yeast transport mutant growth, absorbance 615 nm, 18 h; stronger effect = higher value.
Where [7] appears, read: H69AR cells + 2 uM doxorubicin, measured here: viability with 2 uM doxorubicin, stronger effect = lower value.
[8] abbreviates: H69AR cells, compound alone cytotoxicity.

The source made the active and inactive calls. Rule as the data show it, unless noted: active = inhibition above about 30%; inactive = the rest.

As for `O=C(O)C1C2C=CC(C3CC23)C1C(=O)NCCc1ccccc1` (stereo unspecified), the viability in assay [1] was 101% (inactive); in assay [2] it was 89.7% (inactive); in assay [3] it was 98% (inactive); in assay [4] (setting [7]) it was 91.7%; in assay [4] (setting [8]), 98%. Moreover, the differential viability (reversal) in assay [4] (H69AR cells + 2 uM doxorubicin) was 6.28% (inactive). Also, the inhibition in assay [5] is -5.81% (inactive); in assay [6], -3.93% (inactive).
Take `CCC(=O)Nc1nn(C)c2nc3c(C)cccc3cc12`: the viability in assay [1] was 92% (inactive); in assay [2] it was 105% (inactive); in assay [3], 104% (inactive); in assay [4] (setting [7]) it was 86.4%; in assay [4] (setting [8]), 104%. The differential viability (reversal) in assay [4] (H69AR cells + 2 uM doxorubicin) is 17.2% (inactive). Moreover, the results for the inhibition in assay [5] and in assay [6] were -3.47% (inactive) and -4.18% (inactive), respectively.
`COc1ccccc1-n1c(=O)c2c3c(sc2n2c(SC(C)C)nnc12)CCC3`: the viability in assay [1] is 104% (inactive); in assay [2] it was 113% (inactive); in assay [3], 86.2% (inactive); in assay [4] (setting [7]) it was 41.7%; in assay [4] (setting [8]), 86.2%. The differential viability (reversal) in assay [4] (H69AR cells + 2 uM doxorubicin) was 44.6% (inactive). The results for the inhibition in assay [5] and in assay [6] were -0.14% (inactive) and 1.77% (inactive), respectively.
As to `CN(C(=O)Cn1c(=O)n(CCCCC(=O)NC2CCCC2)c(=O)c2ccccc21)C1CCCCC1`, the viability is 106% (inactive) in assay [1]; 63.2% (inactive) in assay [2]; 93% (inactive) in assay [3]; 80.9% in assay [4] (setting [7]); 93% in assay [4] (setting [8]). In assay [4] (H69AR cells + 2 uM doxorubicin), the differential viability (reversal) was 12.2% (inactive). The inhibition is -2.73% (inactive) in assay [5] and 5.08% (inactive) in assay [6].
As to `CCOc1cc(C2Nc3ccccc3C(=O)N2c2ccccc2OC)ccc1O` (stereo unspecified), the viability in assay [1] was 98% (inactive); in assay [2], 105% (inactive); in assay [3] it was 95% (inactive); in assay [4] (setting [7]), 94.9%; in assay [4] (setting [8]), 95%. Further, in assay [4] (H69AR cells + 2 uM doxorubicin), the differential viability (reversal) is 0.125% (inactive). Further, the values for the inhibition in assay [5] and in assay [6] were -4.59% (inactive) and 28.4% (inactive), respectively.
As to `CCOC(=O)Cc1csc(NC(=O)CSc2nnc(C3CC3)n2C)n1`, the viability in assay [1] was 95% (inactive); in assay [2], 107% (inactive); in assay [3], 97.9% (inactive); in assay [4] (setting [7]) it was 91.5%; in assay [4] (setting [8]) it was 97.9%. Moreover, the differential viability (reversal) in assay [4] (H69AR cells + 2 uM doxorubicin) was 6.36% (inactive). Also, the inhibition in assay [5] is -5.81% (inactive); in assay [6], -3.82% (inactive).
Consider `Nn1c(SCC(=O)NC2CCCCC2)nnc1-c1ccc(Cl)cc1`, for which the viability was 89% (inactive) in assay [1]; 104% (inactive) in assay [2]; 91.6% (inactive) in assay [3]; 82.7% in assay [4] (setting [7]); 91.6% in assay [4] (setting [8]). For the same molecule, the differential viability (reversal) in assay [4] (H69AR cells + 2 uM doxorubicin) was 8.96% (inactive). Further, the inhibition in assay [5] was -6.16% (inactive); in assay [6], 3.71% (inactive).
Turning to `Cc1ccc(S(=O)(=O)N2CCN(c3nc(C)nc4sc(C)c(C)c34)CC2)cc1`, the viability was 95% (inactive) in assay [1]; 108% (inactive) in assay [2]; 99.5% (inactive) in assay [3]; 102% in assay [4] (setting [7]); 99.5% in assay [4] (setting [8]). For the same molecule, the differential viability (reversal) in assay [4] (H69AR cells + 2 uM doxorubicin) was -2.76% (inactive). In addition, the inhibition in assay [5] was -3.73% (inactive); in assay [6], -0.73% (inactive).
Regarding `CCOc1cc(C(=O)N(C)Cc2cc3cc(OC)ccc3[nH]c2=O)cc(OCC)c1OCC`, the viability was 88% (inactive) in assay [1]; 114% (inactive) in assay [2]; 95.1% (inactive) in assay [3]; 96.2% in assay [4] (setting [7]); 95.1% in assay [4] (setting [8]). The differential viability (reversal) in assay [4] (H69AR cells + 2 uM doxorubicin) is -1.01% (inactive). Further, the values for the inhibition in assay [5] and in assay [6] were -4.46% (inactive) and 17.3% (inactive), respectively.
For `COC(=O)Cn1c(CCS(=O)(=O)c2ccc(C)cc2)nc2ccccc21`, the viability in assay [1] is 99% (inactive); in assay [2], 96.5% (inactive); in assay [3] it was 76.4% (inactive); in assay [4] (setting [7]), 69.8%; in assay [4] (setting [8]) it was 76.4%. For the same molecule, the differential viability (reversal) in assay [4] (H69AR cells + 2 uM doxorubicin) is 6.58% (inactive). Further, the inhibition in assay [5] is -0.91% (inactive); in assay [6], -1.64% (inactive).
`CCOC(=O)CSc1nnc(-c2ccc(NS(=O)(=O)c3ccc(C)cc3)cc2)o1`: the viability in assay [1] is 87% (inactive); in assay [2] it was 56% (inactive); in assay [3] it was 91.5% (inactive); in assay [4] (setting [7]) it was 86.4%; in assay [4] (setting [8]) it was 91.5%. Moreover, the differential viability (reversal) in assay [4] (H69AR cells + 2 uM doxorubicin) is 5.14% (inactive). For the same molecule, the inhibition was -4.29% (inactive) in assay [5] and -5.67% (inactive) in assay [6].
Take `O=C(Nc1cc(C(=O)N2CCCC2)ccc1N1CCCC1)c1ccccc1F`: the viability in assay [1] was 108% (inactive); in assay [2], 119% (inactive); in assay [3], 101% (inactive); in assay [4] (setting [7]), 92%; in assay [4] (setting [8]), 101%. The differential viability (reversal) in assay [4] (H69AR cells + 2 uM doxorubicin) was 8.93% (inactive). The inhibition was -8.13% (inactive) in assay [5] and -3.64% (inactive) in assay [6].
